What was measured:
MIF [1] = target: T1, MIF (Homo sapiens, UniProt P14174); experiment: MIF tautomerase activity assay with 4-HPP as substrate; settings: for LE (ligand efficiency): LE = 1.4(−log IC50)/N; for LLE (lipophilic ligand efficiency): LLE = pIC50 – C log P
T1 sequence (P14174 2-115 limits assumed): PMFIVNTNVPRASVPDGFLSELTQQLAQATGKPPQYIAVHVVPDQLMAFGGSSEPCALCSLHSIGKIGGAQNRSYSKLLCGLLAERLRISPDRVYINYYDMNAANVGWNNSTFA

MIF [2] = target: T1, MIF; experiment: FID assay with 6d as fluorescent indicator; format: binding
MIF–sCD74 interaction = target: T2, MIF–sCD74 interaction (Homo sapiens, UniProt P14174); experiment: ELISA of MBP–sCD74 binding to coated MIF; settings: at concentrations up to 50 μM
T2 sequence (P14174 2-115 limits assumed): T1 sequence (P14174 2-115 limits assumed)
In short: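 Recombinant C-terminal His-tagged human MIF (E. coli-expressed, Ni-purified) coated at 250 nM overnight at 4 °C, then blocked with 2% BSA and washed. His/MBP-purified MBP–sCD74 (500 nM) was premixed with test compound (1–100 μM, added in DMSO) for 10 min at RT, then applied to wells for 30 min at RT. Controls: DMSO vehicle and no-sCD74. Detection used rabbit anti-CD74 (1:1000) then goat anti-rabbit HRP (1:1000), each 30 min at RT.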

MIF [3] = target: T1, MIF; experiment: FID assay with 7 as fluorescent indicator; format: binding; settings: 7 50 nM, MIF 100 nM, PBS pH 7.4; calculated from EC50 by eq 1
[4] = target: bovine serum albumin (BSA) (Bos taurus, UniProt P02769); experiment: Fluorescence quenching control with BSA; format: binding; settings: 800 nM BSA, 50 nM fluorophore
[5] = Fluorescence quantum yield and fluorescence lifetime; format: physicochemical; settings: relative to 4-MU, excitation 330 nm
A549 cells [6] = experiment: Colony formation; format: cell-based; settings: 10 days
In short: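 A549 cells seeded at 100 cells/well in RPMI with 10% FBS and 100 U/mL penicillin/streptomycin, then incubated overnight. Exposed to test compound for 10 days; final DMSO 0.2%, with 0.2% DMSO as vehicle control. Fixed with 4% paraformaldehyde (20 min), stained with 0.5% crystal violet (20 min), photographed and image-analysed. A colony is an aggregate of >50 cells.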

A549 cells [7] = experiment: MTS cell viability assay; format: cell-based; settings: concentrations below 20 μM, 24 h of treatment
[8] = tested on: MIF-induced ERK phosphorylation in A549 cells; experiment: MIF-induced ERK phosphorylation, Western blot; format: cell-based; settings: 10 μM, 150 ng/mL MIF

Chain of bovine serum albumin (BSA) (P02769 25-607): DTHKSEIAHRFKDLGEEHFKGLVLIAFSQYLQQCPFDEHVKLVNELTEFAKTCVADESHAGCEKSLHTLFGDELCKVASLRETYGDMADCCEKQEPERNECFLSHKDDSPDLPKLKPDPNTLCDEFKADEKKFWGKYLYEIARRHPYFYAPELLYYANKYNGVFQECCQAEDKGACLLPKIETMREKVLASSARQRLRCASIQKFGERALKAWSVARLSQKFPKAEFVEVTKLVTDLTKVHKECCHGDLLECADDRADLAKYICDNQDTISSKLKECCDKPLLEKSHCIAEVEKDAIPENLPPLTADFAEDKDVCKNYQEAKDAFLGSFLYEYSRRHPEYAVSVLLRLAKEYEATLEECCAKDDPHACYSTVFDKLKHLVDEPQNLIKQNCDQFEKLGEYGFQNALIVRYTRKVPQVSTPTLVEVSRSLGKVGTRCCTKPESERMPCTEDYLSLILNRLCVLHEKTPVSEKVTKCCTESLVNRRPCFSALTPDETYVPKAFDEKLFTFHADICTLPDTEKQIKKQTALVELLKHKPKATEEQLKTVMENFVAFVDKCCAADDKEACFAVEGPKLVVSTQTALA

COc1ccc(N2Cc3ccc(O)cc3OC2=O)cc1OC [Compound 8, 3-(3,4-Dimethoxyphenyl)-7-hydroxy-3,4-dihydro-2H-benzo[e][1,3]oxazin-2-one, reference compound]
LE (ligand efficiency) (MIF [1]): 0.43 | LLE (lipophilic ligand efficiency) (MIF [1]): 4.85 | EC50 (MIF [2]): 386 ± 44 nM | inhibition of MIF–sCD74 binding (MIF–sCD74 interaction): did not demonstrate inhibition

4-(4-(isoquinolin-3-yl)-1H-1,2,3-triazol-1-yl)phenol [Compound 10, reference compound]
Kd (MIF [3]): 470 ± 80 nM | Ki (MIF [1]; 4-HPP conversion assay, Ki = IC50/(1 + 0.5/Km)): 440 ± 30 nM

O=C(O)c1ccc(-c2ccc(-c3cc4ccc(O)cc4oc3=O)cc2)cc1 [Compound 7, 4′-(7-Hydroxy-2-oxo-2H-chromen-3-yl)-[1,1′-biphenyl]-4-carboxylic Acid]
fluorescence quenching by BSA [4]: no fluorescence quenching | fluorescence quantum yield [5]: 0.32 | colony formation (A549 cells [6]; 2.5 μM): significantly lower numbers of colonies | colony formation (A549 cells [6]; 10 μM): significantly lower numbers of colonies | cell viability (A549 cells [7]): did not inhibit cell viability | IC50 (MIF [1]): 71 ± 3 nM | LE (ligand efficiency) (MIF [1]): 0.37 | LLE (lipophilic ligand efficiency) (MIF [1]): 5.80 | mode of inhibition (enzyme kinetics) (MIF [1]; Lineweaver–Burk plot vs 4-HPP): binds in competition with 4-HPP | increased potency compared to precursor 6l (MIF [1]; vs 6l): 10 fold | MIF-induced ERK phosphorylation [8]: attenuated MIF-induced ERK phosphorylation

O=c1oc2cc(O)ccc2cc1-c1ccccc1 [Compound 6a, 7-Hydroxy-3-phenyl-2H-chromen-2-one]
enhanced potency compared to inhibitor 2 (MIF [1]; Ki ratio vs 2): 10 fold

O=C(NCc1cn(-c2ccc(O)c(F)c2)nn1)c1cc2cc(Cl)ccc2[nH]1 [Compound 13, 5-chloro-N-((1-(3-fluoro-4-hydroxyphenyl)-1H-1,2,3-triazol-4-yl)methyl)-1H-indole-2-carboxamide, reference compound]
colony formation (A549 cells [6]; 10 μM): inhibited colony formation | LE (ligand efficiency) (MIF [1]): 0.30 | LLE (lipophilic ligand efficiency) (MIF [1]): 2.05

COC(=O)CC1CC(c2ccc(O)cc2)=NO1 (stereo not drawn) [ISO-1, methyl 2-(3-(4-hydroxyphenyl)-4,5-dihydroisoxazol-5-yl)acetate, reference compound]
colony formation (A549 cells [6]; 100 μM): inhibited colony formation | inhibition of MIF–sCD74 binding (MIF–sCD74 interaction): did not demonstrate inhibition

COc1ccc(-c2cc3ccc(O)cc3oc2=O)cc1 [Compound 6d, 7-Hydroxy-3-(4-methoxyphenyl)-2H-chromen-2-one]
fluorescence quantum yield [5]: 0.25

Source: publication PMC7586407 (Journal of Medicinal Chemistry, 2020)
